The record followed here is ChEMBL document CHEMBL1145118, “Metabolites of febrifugine and its synthetic analogue by mouse liver S9 and their antimalarial activity against Plasmodium malaria parasite” (J Med Chem, 2003).

Some results are limits rather than exact numbers.

Test [1] deals with Plasmodium berghei. The test can be described thus: (§1) In vivo effective dose for antimalarial activity by intraperitoneal dose. In kind it is functional. The settings on record: ip. The essentials: (§2)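 Mice infected with P. berghei were dosed intraperitoneally or orally, in groups of five, once daily on days 0–3. Compounds were given at various concentrations in distilled water or olive oil. Parasitemia was measured on day 4, the day after the last dose. ED50 and ED90 were derived by a previously reported protocol.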

The test system of test [2] is Plasmodium berghei. Described as §1. It is filed as functional. Particulars: ip. The procedure, abridged:
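P. berghei-infected mice, five per group. Test agents were prepared at various concentrations in distilled water or olive oil and given intraperitoneally once daily on days 0–3. Parasitemia was measured on day 4, the day after the last dose, and effective doses were derived by a previously reported protocol.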
This is another data set of the same source.

A short description of test [3]: Selectivity ratio between cytotoxicity to antimalarial activity was determined. In kind it is functional.
The next test relates to Plasmodium falciparum. The test can be described thus: In vitro antimalarial activity against Plasmodium falciparum FCR3. In kind it is functional, organism-based.
A further test deals with FM3A. The test can be described thus: Cytotoxicity against FM3A mouse mammary cells. It is filed as functional, cell-based.
The subject of test [4] is Plasmodium berghei. The test can be described thus: In vivo effective dose for antimalarial activity by peroral dose. It is filed as functional. Particulars: po. The essentials: as §2
Test [5] relates to Plasmodium berghei. Description: In vivo antimalarial activity at >100mg/kg intraperitoneal dose. It is filed as functional.

The compound `CC1(C)[C@@H](n2cnc3ccccc3c2=O)C(=O)C[C@@H]2[C@@H](O)CCCN21` had an ED90 with Plasmodium berghei [1] of 6.6 mg/kg. In the test with Plasmodium berghei [2], this compound came in with an ED50 of 2.5 mg/kg. In addition, the Ratio in test [3] was found to be 238.

Regarding `O=C(C[C@H]1NCCC[C@@H]1O)Cn1c(=O)[nH]c2ccccc2c1=O`, the EC50 is 6600 nM in the test with Plasmodium falciparum and more than 85 µM in the test with FM3A. Besides, the Ratio in test [3] is more than 13.

For `O=C(C[C@H]1NC(=O)CC[C@@H]1O)Cn1cnc2ccccc2c1=O`, the values for the EC50 in the test with Plasmodium falciparum and in the test on FM3A were more than 52000 nM and more than 52 µM, respectively.

Regarding `O=c1c2cc(O)ccc2ncn1CC1(O)C[C@@H]2NCCC[C@@H]2O1` (stereo not given in full), the results for the half-maximal effective concentration (EC50) in the test on Plasmodium falciparum and in the test with FM3A were 0.27 nM and 29 µM, respectively. This compound displayed an ED90 in the test on Plasmodium berghei [1] of 37 mg/kg. In the test with Plasmodium berghei [2], this compound showed an ED50 of 6 mg/kg. Moreover, the Ratio in test [3] was found to be 10741.

With `O=C(C[C@H]1NCCC[C@@H]1O)Cn1cnc2ccc(O)cc2c1=O`, the values for the EC50 in the test with Plasmodium falciparum and in the test on FM3A were 2.2 nM and 0.27 µM, respectively. For the same compound, the ED50 was found to be 15 mg/kg in the test on Plasmodium berghei [4] and 0.6 mg/kg in the test with Plasmodium berghei [2]. In addition, the values for the ED90 in the test with Plasmodium berghei [4] and in the test on Plasmodium berghei [1] were 27 mg/kg and 5.2 mg/kg, respectively. Moreover, the Ratio in test [3] was determined as 123.

In the case of `O=c1c2ccccc2ncn1CC1(O)C[C@@H]2NCC[C@H](O)[C@@H]2O1` (stereo not given in full), the EC50 was 150 nM in the test on Plasmodium falciparum and 0.25 µM in the test with FM3A. Besides, the Ratio in test [3] stood at 167.

Consider `O=C(C[C@H]1NCC[C@H](O)[C@@H]1O)Cn1cnc2ccccc2c1=O`, for which the 50% effective concentration (EC50) in the test on Plasmodium falciparum turned out to be 22 nM; in the test on FM3A it was 36 µM. Also, the values for the ED50 with Plasmodium berghei [4] and in the test with Plasmodium berghei [2] were 8 mg/kg and 2.4 mg/kg, respectively. Moreover, the ED90 in the test with Plasmodium berghei [4] was 23 mg/kg; in the test on Plasmodium berghei [1] it was 8.3 mg/kg. Moreover, the Ratio in test [3] was 1636.

In the test with Plasmodium berghei [1], `O=C(C[C@@H]1NCCC[C@H]1O)Cn1cnc2ccccc2c1=O` (single isomer, unassigned) [FEBRIFUGINE] registered an ED90 of 1.5 mg/kg. Besides, in the test with Plasmodium berghei [2], the ED50 is 0.3 mg/kg. In addition, the Ratio in test [3] is 243.

For `C[C@@H]1CC[C@H]2[C@@H](C)C(=O)O[C@@H]3O[C@@]4(C)CC[C@@H]1[C@]32OO4` [ARTEMISININ], the ED50 was 3 mg/kg in the test with Plasmodium berghei [4] and 2 mg/kg in the test on Plasmodium berghei [2]. For the same compound, the ED90 in the test with Plasmodium berghei [4] was determined as 8 mg/kg; with Plasmodium berghei [1], 3.3 mg/kg. Also, the Ratio in test [3] is 1000.

Turning to `CCN(CC)CCCC(C)Nc1ccnc2cc(Cl)ccc12` (stereo not given) [CHLOROQUINE], the figures for the ED50 in the test with Plasmodium berghei [4] and in the test on Plasmodium berghei [2] were 32 mg/kg and 5.4 mg/kg, respectively. Besides, the ED90 with Plasmodium berghei [4] was 89 mg/kg; in the test with Plasmodium berghei [1], 13 mg/kg.

`O=c1c2ccccc2ncn1CC1(O)C[C@@H]2NCCC[C@@H]2O1` (stereo not given in full) [ISOFEBRIFUGINE]: in the test with Plasmodium berghei [5], the Inhibition amounted to 70%. Moreover, the ED50 in the test on Plasmodium berghei [2] came out at 79 mg/kg. Also, in test [3], the Ratio is reported as 53.
